The record followed here is ChEMBL document CHEMBL1926562, “Design, synthesis and biological activity of sphingosine kinase 2 selective inhibitors” (Bioorg Med Chem, 2012).

Each structure is given as a SMILES string. Activity calls are given as the source filed them. The rule behind the calls is not given here. Some results are limits rather than exact numbers.

Test [1] concerns the target T1, Sphingosine kinase 2 (Mus musculus) (UniProt Q9JIA7).
T1 sequence (whole entry): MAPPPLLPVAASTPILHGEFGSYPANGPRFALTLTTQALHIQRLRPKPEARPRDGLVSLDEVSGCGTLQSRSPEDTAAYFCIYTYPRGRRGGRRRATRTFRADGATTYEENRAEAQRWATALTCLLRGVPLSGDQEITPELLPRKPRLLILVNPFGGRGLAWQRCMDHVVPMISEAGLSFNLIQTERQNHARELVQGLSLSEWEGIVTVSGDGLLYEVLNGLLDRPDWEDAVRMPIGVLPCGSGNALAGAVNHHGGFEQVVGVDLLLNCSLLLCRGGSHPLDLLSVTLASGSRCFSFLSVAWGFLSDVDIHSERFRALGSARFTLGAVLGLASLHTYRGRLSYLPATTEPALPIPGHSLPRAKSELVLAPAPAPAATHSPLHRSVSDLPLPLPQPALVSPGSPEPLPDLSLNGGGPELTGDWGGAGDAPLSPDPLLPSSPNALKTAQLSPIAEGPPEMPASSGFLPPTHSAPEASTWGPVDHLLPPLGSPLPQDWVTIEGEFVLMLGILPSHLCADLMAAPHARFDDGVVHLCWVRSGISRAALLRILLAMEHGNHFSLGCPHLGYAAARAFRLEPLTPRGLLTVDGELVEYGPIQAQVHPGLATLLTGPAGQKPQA
The experiment in a line: Inhibition of mouse SphK2 expressed in baculovirus infected Sf9 insect cells assessed as remaining activity using sphingosine and [gamma-(32)P]-ATP at 100 uM by scintillation proximity counting. Put shortly:
(§1)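 Enzyme source: supernatant (10,000×g) of homogenized Sf9 cells infected with recombinant virus for 72 h, 2-3 μg protein per reaction. Sphingosine substrate at 10 μM for SphK1 and 5 μM for SphK2. Initial screen used inhibitor at 100 μM, with some compounds at 10 μM. Read-out is percent of remaining kinase activity, averaged over three experiments.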

Test [2] addresses T2, Sphingosine kinase 1 (Homo sapiens, UniProt Q9NYA1). The experiment in a line: Inhibition of human SphK1 expressed in baculovirus infected Sf9 insect cells assessed as remaining activity using sphingosine and [gamma-(32)P]-ATP as substrate at 100 uM by scintillation proximity counting. The gist of the method:
as §1

In test [3] the target is T1, Sphingosine kinase 2 (Mus musculus). The experiment in a line: Inhibition of mouse SphK2 expressed in baculovirus infected Sf9 insect cells using sphingosine and [gamma-(32)P]-ATP at 10 uM by scintillation proximity counting. Put shortly:
as §1

The target in a further test is T3, Sphingosine kinase 2 (Mus musculus, UniProt Q9JIA7).
T3 sequence (Q9JIA7 whole entry): T1 sequence (whole entry)
Briefly: Inhibition of mouse SphK2 expressed in baculovirus infected Sf9 insect cells using sphingosine and [gamma-(32)P]-ATP by scintillation proximity assay.

The target of test [4] is T2, Sphingosine kinase 1. The experiment in a line: Inhibition of human SphK1 expressed in baculovirus infected Sf9 insect cells using sphingosine and [gamma-(32)P]-ATP by scintillation proximity assay. The gist of the method:
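Ki calculated as Ki = [I]/(K′m/Km – 1), using a sphingosine Km of 10 μM for SphK1 and 5 μM for SphK2. Enzyme came from infected Sf9 cell extract (10,000×g supernatant, 2-3 μg protein).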

Test [5] is described as follows: Selectivity ratio of Ki/Km for human SphK1 to Ki/Km for mouse SphK2. Put shortly: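 Selectivity calculated as (Ki/Km)SphK1 divided by (Ki/Km)SphK2, with sphingosine Km taken as 10 μM for SphK1 and 5 μM for SphK2.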
The target in test [6] is T1, Sphingosine kinase 2 (Mus musculus). Briefly: Inhibition of mouse SphK2 expressed in baculovirus infected Sf9 insect cells assessed as remaining activity using sphingosine and [gamma-(32)P]-ATP at 10 uM by scintillation proximity counting. The gist of the method: as §1

T2 sequence (Q9NYA1 whole entry): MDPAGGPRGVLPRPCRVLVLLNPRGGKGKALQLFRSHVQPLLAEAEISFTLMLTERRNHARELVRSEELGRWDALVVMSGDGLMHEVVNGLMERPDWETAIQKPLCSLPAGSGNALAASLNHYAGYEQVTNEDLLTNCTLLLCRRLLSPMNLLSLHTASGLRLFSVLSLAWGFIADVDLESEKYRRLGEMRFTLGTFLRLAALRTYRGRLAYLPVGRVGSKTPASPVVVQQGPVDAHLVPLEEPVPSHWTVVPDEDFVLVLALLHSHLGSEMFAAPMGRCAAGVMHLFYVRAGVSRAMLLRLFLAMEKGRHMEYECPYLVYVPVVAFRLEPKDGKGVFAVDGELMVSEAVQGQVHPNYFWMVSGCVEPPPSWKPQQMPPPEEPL

With `CCCCCCCCc1ccc([C@H]2CC[C@@H](NC3CC3)CC2)cc1`, the Activity in test [1] is 116%; at Sphingosine kinase 1 [2] it was 113%.
`CCCCCCCCc1ccc([C@H]2CC[C@@H]([N+](C)(C)CCO)CC2)cc1`: the inhibition result in test [3] is “Active”. Moreover, the Activity in test [1] is 32.6%; at Sphingosine kinase 1 [2], 80.9%.
As for `CCCCCCCCc1ccc([C@H]2CC[C@@H](NC(C)C)CC2)cc1`, the Activity in test [1] worked out at 16.5%; at Sphingosine kinase 1 [2], 90%.
As to `CCCCCCCCc1ccc([C@H]2CC[C@H](NC)CC2)cc1`, the Activity in test [1] turned out to be 7.7%; at Sphingosine kinase 1 [2], 15.7%.
Consider `CCCCCCCCc1ccc([C@H]2CC[C@@H]([N+](C)(C)C)CC2)cc1`, for which the inhibition result in test [3] was “Active”. The Activity worked out at 8.3% in test [1] and 65.8% at Sphingosine kinase 1 [2].
Consider `CCCCCCCCc1ccc([C@H]2CC[C@@H](NCCC)CC2)cc1`, for which the Activity was found to be 18.3% in test [1] and 75.6% at Sphingosine kinase 1 [2].
For `C=CCN[C@H]1CC[C@@H](c2ccc(CCCCCCCC)cc2)CC1`, in that order: 100% and 91.8%.
For `C#CCN[C@H]1CC[C@H](c2ccc(CCCCCCCC)cc2)CC1`, in that order: 100% and 109%.
Take `CCCCCCCCc1ccc(C2CCC(=CC(=O)OC)CC2)cc1` (stereo unspecified): the Activity (in test [1]; at Sphingosine kinase 1 [2]) was 101% each time.
In the case of `CCCCCCCCc1ccc([C@H]2CC[C@H](N)CC2)cc1`, the inhibition constant Ki on Sphingosine kinase 2 came out at 29 µM; on Sphingosine kinase 1 [4], 32 µM. In addition, the Selectivity ratio in test [5] came to 0.55. The Activity in test [1] was found to be 25%; at Sphingosine kinase 1 [2], 47%.
For the molecule `CCCCCCCCc1ccc([C@H]2CC[C@@H](N(C)C(C)C)CC2)cc1`, the figures for the Activity (in test [1]; at Sphingosine kinase 1 [2]) were 101% and 113%, respectively.
The corresponding values for `C=CCN[C@H]1CC[C@H](c2ccc(CCCCCCCC)cc2)CC1` are 5.7% and 19%.
For `CCCCCCCCc1ccc([C@H]2CC[C@@H](NCCO)CC2)cc1`, in that order: 8.9% and 22.4%.
The corresponding values for `CCCCCCCCc1ccc(C2CCC(=NO)CC2)cc1` (stereo unspecified) are 56.5% and 130%.
`CCCCCCCCc1ccc([C@H]2CC[C@H](NC(C)C)CC2)cc1`: the Activity turned out to be 23.9% in test [1] and 24.6% on Sphingosine kinase 1 [2].
The corresponding values for `CCCCCCCCc1ccc(C2CCC(=CCO)CC2)cc1` (stereo unspecified) are 66.7% and 100%.
`CCCCCCCCc1ccc([C@H]2CC[C@H](NCc3ccncc3)CC2)cc1`: the Activity was 23% in test [1] and 33% on Sphingosine kinase 1 [2].
The corresponding values for `CCCCCCCCc1ccc([C@H]2CC[C@H](NCCCC)CC2)cc1` are 20.1% and 20.5%.
On to `CCCCCCCCc1ccc([C@H]2CC[C@H]([N+](C)(C)CCO)CC2)cc1`, for which the results for the Ki on Sphingosine kinase 2 and at Sphingosine kinase 1 [4] were 14 µM and 70 µM, respectively. For the same molecule, in test [5], the Selectivity ratio worked out at 2.5. Further, the values for the Activity (in test [1]; at Sphingosine kinase 1 [2]) were 3% and 10.5%, respectively.
As to `CCCCCCCCc1ccc([C@H]2CC[C@H](N(C)CCC)CC2)cc1`, the Activity worked out at 45.9% in test [1] and 77% at Sphingosine kinase 1 [2].
As to `CCCCCCCCc1ccc([C@H]2CC[C@@H](NC)CC2)cc1`, the inhibitory constant (Ki) is 40 µM at Sphingosine kinase 2 and above 100 µM on Sphingosine kinase 1 [4]. The Activity worked out at 5.4% in test [1] and 69.8% on Sphingosine kinase 1 [2].
For `CCCCCCCCc1ccc([C@H]2CC[C@@H](N(C)C)CC2)cc1`, the figures for the Activity (in test [1]; at Sphingosine kinase 1 [2]) were 50.8% and 83.9%, respectively.
For `CCCCCCCCc1ccc(C2CCC(N)(C#N)CC2)cc1` (stereo unspecified), in that order: 61.8% and 101%.
For `CCCCCCCCc1ccc([C@H]2CC[C@H](O)CC2)cc1`, in that order: 70.9% and 113%.
For `CCCCCCCCc1ccc([C@H]2CC[C@H](NCCC)CC2)cc1`, the Activity came to 5.5% in test [1] and 15.8% at Sphingosine kinase 1 [2].
As for `CCCCCCCCc1ccc(-c2cccc(N3CCNCC3)n2)cc1`, the Activity in test [6] turned out to be 87.3%.
As to `CCCCCCCCc1ccc([C@H]2CC[C@H]([N+](C)(C)C(C)C)CC2)cc1`, the Ki was 33 µM at Sphingosine kinase 2 and above 100 µM on Sphingosine kinase 1 [4]. Further, the values for the Activity (in test [1]; at Sphingosine kinase 1 [2]) were 11.5% and 49.1%, respectively.
Regarding `CCCCCCCCc1ccc([C@H]2CC[C@H](NCc3ccccc3)CC2)cc1`, the Activity in test [1] is 53.3%; on Sphingosine kinase 1 [2], 83.9%.
On to `CCCCCCCCc1ccc([C@H]2CC[C@H](N(C)C)CC2)cc1`, for which the inhibition constant (Ki) at Sphingosine kinase 2 is 27 µM; at Sphingosine kinase 1 [4] it was 40 µM. Also, the Selectivity ratio in test [5] is 0.74. In addition, the Activity is 9% in test [1] and 46.3% on Sphingosine kinase 1 [2].
For `C#CCN[C@H]1CC[C@@H](c2ccc(CCCCCCCC)cc2)CC1`, the Activity in test [1] came to 101%; on Sphingosine kinase 1 [2] it was 100%.
The corresponding values for `CCCCCCCCc1ccc([C@H]2CC[C@@H](N(C)CCC)CC2)cc1` are 65.5% and 90.7%.
The corresponding values for `C=CC[N+](C)(C)[C@H]1CC[C@H](c2ccc(CCCCCCCC)cc2)CC1` are 2.1% and 30.4%.
As to `CCCCCCCCc1ccc([C@H]2CC[C@@H](NCc3ccccc3)CC2)cc1`, the Activity in test [1] is 67.2%; at Sphingosine kinase 1 [2], 98.4%.
As for `CCCCCCCCc1ccc(C2CCC(O)(C[N+](=O)[O-])CC2)cc1` (stereo unspecified), the results for the Activity (in test [1]; at Sphingosine kinase 1 [2]) were 52.7% and 100%, respectively.
For `CCCCCCCCc1ccc([C@H]2CC[C@@H](NCCCC)CC2)cc1`, in that order: 60.6% and 100%.
The corresponding values for `CCCCCCCCc1ccc([C@H]2CC[C@H](NC3CC3)CC2)cc1` are 77% and 65%.
With `CCCCCCCCc1ccc([C@H]2CC[C@H](NCCO)CC2)cc1`, the results for the Ki at Sphingosine kinase 2 and on Sphingosine kinase 1 [4] were 38 µM and 22 µM, respectively. In addition, the Selectivity ratio in test [5] was found to be 1.23. The values for the Activity (in test [1]; at Sphingosine kinase 1 [2]) were 8.5% and 21.6%, respectively.
For the molecule `CCCCCCCCc1ccc(-c2cnc(N)cn2)cc1`, the Activity in test [6] stood at 99%.
`CCCCCCCCc1ccc([C@H]2CC[C@@H]([N+](C)(C)C(C)C)CC2)cc1`: the inhibition result in test [3] is “Active”. Further, the Activity in test [1] worked out at 10.4%; at Sphingosine kinase 1 [2], 101%.
In the case of `CCCCCCCCc1ccc([C@H]2CC[C@H]([N+](C)(C)Cc3ccccc3)CC2)cc1`, the Activity is 8.3% in test [1] and 25.7% at Sphingosine kinase 1 [2].
`CCCCCCCCc1ccc([C@H]2CC[C@@H]([N+](C)(C)CCC)CC2)cc1`: the inhibition result in test [3] is “Active”. The values for the Activity (in test [1]; on Sphingosine kinase 1 [2]) were 3.2% and 25.1%, respectively.
For `CCCCCCCCc1ccc(-c2ccc(-n3ccccc3=O)nc2)cc1`, the Activity in test [6] was 93.7%.
